Compound activity (PubChem)
DNMT1 block = blocks human DNA methyltransferase DNMT1 | DNMT1 molecular beacon, Hinp1I cleavage, fluorescence | 360,000 tested, 0.83% active | inhibition (reported as % activation of signal), % at 10 µM; in the data active = inhibition above about 50%
CSN deneddyl inh = inhibitors of human CSN-mediated cullin deneddylation; AID 651999; Q92905; 360,000 tested, 0.38% active; Purified CSN, SCF-Nedd8-OG deneddylation, fluorescence polarization; inhibition, % at 12.5 µM;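 active = pattern-corrected inhibition above about 35%, with an unprinted fluorescence ratio check between 0.5 and 1.5, limit read from the data, passing the limit was not always enough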;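 also: 0% = enzyme with substrate and 100% = substrate without enzyme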
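assay system = purified human Csn5 enzyme expressed in HEK293T cells | amount = 0.24 nM enzyme | buffer or medium = Tris/NaCl/DTT buffer, pH 7.5 | reagent = 10 nM SCFSkp2-Nedd8OG | compound = one concentration, 12.5 µM, 0.25% DMSO | times = 90 min reaction at room temperature | signal = FP | read-out basis = % inhibition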
SUMO1-SIM PPI = modulators of human SUMO1-mediated protein-protein interactions; P63165; SUMO1 binding to a labelled peptide, TR-FRET, 1 h; inhibition, % at 20 µM; 360,000 tested, 0.33% active; in the data active = inhibition above about 37%
Target sequence (P63165 whole entry, looked up): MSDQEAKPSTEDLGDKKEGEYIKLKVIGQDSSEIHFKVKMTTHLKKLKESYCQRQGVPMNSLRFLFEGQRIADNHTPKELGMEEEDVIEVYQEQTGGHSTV
STEP block = STEP (human) phosphatase inhibition; recombinant STEP, OMFP fluorogenic substrate, fluorescence; inhibition, % at 20 µM; 360,000 tested, 0.25% active; P54829;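 active = inhibition at 20 µM, scaled per plate between control wells, above about 37%, limit read from the data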;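 also: 0% = DMSO with enzyme and substrate and 100% = substrate only without enzyme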
Target sequence (P54829 whole entry, looked up): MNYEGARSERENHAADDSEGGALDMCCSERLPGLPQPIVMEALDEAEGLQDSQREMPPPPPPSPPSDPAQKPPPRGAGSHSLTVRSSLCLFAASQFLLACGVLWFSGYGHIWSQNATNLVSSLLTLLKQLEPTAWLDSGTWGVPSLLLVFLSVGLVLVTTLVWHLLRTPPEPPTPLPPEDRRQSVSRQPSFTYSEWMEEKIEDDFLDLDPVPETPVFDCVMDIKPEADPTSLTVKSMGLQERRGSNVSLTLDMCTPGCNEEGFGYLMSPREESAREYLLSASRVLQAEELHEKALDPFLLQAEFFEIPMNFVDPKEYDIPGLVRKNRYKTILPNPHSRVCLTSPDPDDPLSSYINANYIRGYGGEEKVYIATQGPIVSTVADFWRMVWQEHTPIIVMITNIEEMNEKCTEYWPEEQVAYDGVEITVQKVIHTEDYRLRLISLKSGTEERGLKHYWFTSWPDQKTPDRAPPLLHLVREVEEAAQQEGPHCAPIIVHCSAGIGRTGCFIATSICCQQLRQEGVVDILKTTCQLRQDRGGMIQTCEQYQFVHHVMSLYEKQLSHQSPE
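Assay system: isolated STEP enzyme. Buffer or medium: pH 6.0 Bis-Tris with DTT and Tween 20. Also added: fluorogenic phosphatase substrate OMFP at 25 µM final. Dosing: 20 µM, 1% DMSO. Timing: 20 min reaction, room temperature, in the dark. Measured by: fluorescence intensity, excitation 480 nm, emission 540 nm. Evaluation: normalized % inhibition.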
LMPTP inh = blocks human LMPTP phosphatase; P24666; recombinant LMPTP-A, OMFP fluorogenic substrate, fluorescence intensity; inhibition, % at 20 µM; 360,000 tested, 0.22% active;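 active = compounds that cut the enzyme signal by at least half of the control window in the single-dose screen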;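 also: plate controls were DMSO wells with enzyme plus substrate for no effect and substrate without enzyme for full effect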
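Assay system: LMPTP-A phosphatase enzyme | Input: 0.625 nM enzyme | Also added: Fluorogenic phosphatase substrate OMFP at 400 µM final | Compound dosing: One test concentration per compound, 20 µM, with 3% DMSO overall | Schedule: 50 min enzyme reaction at room temperature, protected from light | Signal: Fluorescence intensity | Benchmarks: no-enzyme and uninhibited controls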
Scp1 inh = inhibitors of human Scp-1 phosphatase; Recombinant Scp1, phosphopeptide, malachite green phosphate absorbance; inhibition, % at 20 µM; 340,000 tested, 0.88% active; AID 493091;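 active = inhibition above about 50% at 20 µM, limit read from the data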;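 also: plate controls were DMSO wells with enzyme for no effect and wells lacking enzyme for full effect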
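System: SCP-1 catalytic domain; Reagent: Phospho 17-mer peptide substrate; Doses: one concentration, 20 µM, with 1.0% DMSO; Incubation: 45 min room-temperature reaction, 5 min colour, 30 min stabiliser; Signal: Phosphate-binding colour reagent, absorbance read at 630 nm.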
DNMT1 confirm = DNMT1 inhibition confirmation, single concentration | DNMT1 molecular beacon HinP1I cleavage, fluorescence | shares compounds with DNMT1 block | inhibition, % at 10 µM | 2,300 tested, 8% active;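 active = average inhibition of at least 30% in the single-concentration confirmation test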
Beacon interf = beacon fluorescence artifact counter-screen. shares compounds with DNMT1 block. DNMT1 molecular beacon spectral interference counterscreen, fluorescence 485/520. activation (fluorescence interference), % at 10 µM. 2,300 tested, 1% active. AID 602387;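 active = activation of at least 30% at 10 µM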;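 also: DNMT1 catalytic domain with a HinP1I cleavage step and a FAM/dabcyl DNA beacon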
Numbers without * were called inactive; . = not tested or not shown. In the library only some 1.9% were active in any assay of this set; here they are far more common.

SMILES | DNMT1 block | CSN deneddyl inh | SUMO1-SIM PPI | STEP block | LMPTP inh | Scp1 inh | DNMT1 confirm | Beacon interf
Cc1ccc2oc(-c3ccc(C)c(NC(=S)NC(=O)c4cccs4)c3)nc2c1 | 51* | -4 | 2 | 2 | 0 | -2 | 0 | -2
NC(=S)NN=Cc1ccc(-c2ccc(S(=O)(=O)Nc3ncccn3)cc2)o1 | 89* | 30 | 33 | 3 | 13 | 3 | 12 | -3
CCc1ccc(N(CC(=O)NC(C)(C)C)C(=O)CCC(=O)Nc2ccccn2)cc1 | 60* | 2 | -3 | 1 | -1 | -9 | 1 | -1
C=CCCC(=O)NC1CCCc2c1cnn2-c1ccccc1F (stereo not drawn) | 7 | 3 | 6 | -2 | -2 | -8 | . | .
O=C(Nc1nnc(-c2ccccc2)s1)c1ccc(F)cc1 | 72* | 2 | -2 | -1 | -1 | -2 | 2 | 1
COc1ccccc1NC(=O)CN1C(=O)COc2ccc(C)cc21 | -6 | 3 | 1 | 2 | 0 | -10 | . | .
CCOC(=O)c1c(-c2ccccc2)csc1NC(=O)/C(C#N)=C\c1ccc(O)c(OC)c1 | -26 | 108 | -2 | -3 | 1 | -21 | . | .
O=C(NC(Sc1ccc(Cl)cc1)C(=O)O)c1ccccc1 (stereo not drawn) | 11 | 0 | 7 | -4 | 0 | . | . | .
COc1ccc(C)cc1NC(=O)CCC(=O)Nc1nnc(C2CCCCC2)s1 | 13 | -4 | -5 | 0 | 0 | -5 | . | .
CN(C)C(CNC(=O)C1CCN(S(=O)(=O)c2ccccc2)CC1)c1ccccc1 (stereo not drawn) | 88* | 1 | 2 | 20 | 2 | 12 | 5 | 7
COc1ccc(NC(=O)CN2C(=O)S/C(=C/c3cccn3-c3ccc(C(=O)O)cc3)C2=O)cc1 | 78* | 31 | 14 | 86* | 77* | . | 12 | -1
Cc1ccc(-c2cc(C(=O)Nc3ccc(S(=O)(=O)N4CC(C)OC(C)C4)cc3)[nH]n2)c(O)c1 (stereo not drawn) | 124* | 5 | 7 | 7 | 26 | -7 | 4 | 0
Cc1noc(C)c1CCC(=O)NC1CCCN(Cc2ccc(CC(C)C)cc2)C1 (stereo not drawn) | 53* | -8 | 1 | -2 | 0 | -3 | 1 | 0
O=S(=O)(c1ccc(F)cc1)N1CCCN(c2nccc(C(F)(F)F)n2)CC1 | 4 | 2 | 2 | 3 | 1 | -7 | . | .
COc1ccc(N2CCN(C(CNS(C)(=O)=O)c3ccco3)CC2)cc1 (stereo not drawn) | 9 | 4 | 0 | -1 | -2 | -1 | . | .
O=C(c1nc2ccc(Cl)cn2c1CN1CCC(CO)CC1)N1CCc2ccccc2C1 | 1 | -2 | 1 | -1 | -1 | -9 | . | .
COCCNC(=S)Nc1ccc(N2CCOCC2)c(S(=O)(=O)Nc2ccc(Cl)cc2)c1 | 1 | 3 | 8 | 6 | 4 | . | . | .
CN(Cc1ccc(C(C)(C)C)cc1)C(=O)Cc1ccc(S(=O)(=O)N2CCOCC2)s1 | 71* | -2 | 1 | 2 | 1 | -13 | 3 | 3
CCCCc1c(C)nc2ccc(OC)cc2c1SCCC(=O)O | 66* | 3 | 7 | 0 | 2 | 17 | 5 | 3
CCN(CC)C(=O)c1ccc(/C=C/c2c[nH]c3ccccc23)[n+](C)c1 | 30 | 125 | -47 | -8 | 4 | 8 | . | .
CC(NS(=O)(=O)/C=C/c1ccccc1)C(=O)NCCc1ccc(S(N)(=O)=O)cc1 (stereo not drawn) | -2 | -4 | -1 | 1 | -1 | 9 | . | .
O=C(/C=C/c1ccco1)NCC(=O)N/N=C/c1ccc(Cl)cc1 | 1 | -5 | -14 | 0 | -1 | 1 | . | .
COCCN(CCOC)Cc1cc(=O)oc2cc(C)c(Cl)cc12 | 3 | 4 | 1 | -3 | -2 | . | . | .
O=C(N/N=C/c1cc(Br)c(O)c(Br)c1)c1cccc(C(F)(F)F)c1 | 74* | 3 | -1 | -2 | -1 | -4 | 3 | 2
O=C(NN1C(=O)C2CC=C(Cl)CC2C1=O)c1ccncc1 (stereo not drawn) | 58* | 5 | 9 | 4 | -2 | 16 | 1 | 1
SMILES | DNMT1 block | CSN deneddyl inh | SUMO1-SIM PPI | STEP block | LMPTP inh | Scp1 inh | DNMT1 confirm | Beacon interf
Cc1cc(NC(=O)Cc2cccs2)no1 | 111* | 33 | 8 | 9 | 55* | 84* | 3 | -6
Cc1cccc(-n2cnc(C(=O)NNC(=S)Nc3ccc(Cl)cc3)c2)n1 | -4 | -8 | 11 | 4 | 1 | -4 | . | .
CN(C)c1cccc(C(=O)OCc2cc(=O)oc3cc(O)ccc23)c1 | 82* | 30 | 15 | 41* | 22 | 62* | 8 | 2
CCOC(=O)c1c(C)[nH]c(C(=O)OCC(=O)Nc2cc(C)ccc2OC)c1C | 62* | 7 | -3 | 3 | -1 | -4 | 2 | 1
O=C(CSc1nc2ccccc2c(=O)n1-c1ccc(F)cc1F)NC1CCS(=O)(=O)C1 (stereo not drawn) | -3 | -3 | -5 | 0 | 0 | . | . | .
C/C(=N\NS(=O)(=O)c1ccc(C)c([N+](=O)[O-])c1)c1cc2ccccc2o1 | 5 | -2 | -2 | 0 | 1 | 4 | . | .
S=C(Nc1ccc(Cl)cc1)Nc1ccc2c(c1)OCCO2 | 72* | 7 | 13 | -2 | 1 | 1 | 2 | 3
N#Cc1c(N2CCN(c3ccc(F)cc3)CC2)nc(N)c2c(N)nc3c(c12)CC(=O)N3C1CC1 | -21 | 16 | 18 | 9 | 4 | -2 | . | .
COc1cc(CCNC(=O)c2cnn3ccccc23)cc(OC)c1OC | 80* | -1 | 0 | 1 | 0 | -13 | 1 | 0
Cc1nc2ccccc2n1CC(=O)NN | 74* | 4 | 21 | 0 | 0 | -8 | 1 | 4
CCCCCOc1ccc(C(=O)CCC(=O)NC(C)c2ccc(S(N)(=O)=O)cc2)cc1 (stereo not drawn) | 75* | 1 | 10 | 1 | 1 | -4 | 2 | 2
CCOc1cccc2cc(C(=O)NCCC3=CCCCC3)c(=O)oc12 | -5 | 5 | -17 | 3 | 3 | -12 | . | .
O=C(Nc1cccc(Cl)c1)Nc1nnc(-c2ccncc2)s1 | 30 | 92 | 7 | 8 | 40 | -7 | . | .
Cc1cc(C)n2nc(C(=O)OCC(=O)N(C)Cc3ccccc3)nc2n1 | 0 | 4 | 3 | -3 | -1 | -6 | . | .
CCOc1cc(/C=N/NC(=O)c2cc3c(ccc4ccccc43)o2)ccc1O | -4 | 1 | 3 | 0 | 1 | -4 | . | .
O=C(O)c1cc(O)c2c(c1)C(=O)c1cc(O)cc(O)c1C2=O | 81* | 46 | 20 | 9 | 4 | 64* | 16 | -2
